Experimental data: ChEMBL document CHEMBL4689842, “EUbOPEN Chemogenomics Library wave 1” (2021)
Values joined by “and” are separate entries in the source; they are usually repeats but may differ in a detail not shown here. Identical values can stand only once.

Tested on: U2OS
Test: Multiplex assay against U2OS
Format: toxicity, cell-based
Settings: human
How it was run: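 Per cents of healthy-nucleus cells form the tubulin, mitochondrial-mass and membrane-permeability phenotype values. Live cells were stained at seeding with Hoechst33342, BioTracker Green Microtubule Cytoskeleton Dye, MitoTracker Red and Annexin V Alexa Fluor 680. After compound addition they were imaged on a CQ1 microscope at 37°C and 5% CO2, and CellPathfinder machine-learning gating split them into Hoechst high-intensity objects or normal cells, normal cells into healthy, pyknosed or fragmented nuclei, and pyknosed cells into mitotic or apoptotic.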

[1] = 12 h, 1 µM, compound concentration 1 uM, replicate 1
[2] = 12 h, 1 µM, compound concentration 1 uM, replicate 2
[3] = 12 h, 10 µM, compound concentration 10 uM, replicate 1
[4] = 12 h, 10 µM, compound concentration 10 uM, replicate 2
[5] = 24 h, 1 µM, compound concentration 1 uM, replicate 1
[6] = 24 h, 1 µM, compound concentration 1 uM, replicate 2
[7] = 24 h, 10 µM, compound concentration 10 uM, replicate 1
[8] = 24 h, 10 µM, compound concentration 10 uM, replicate 2
[9] = 48 h, 10 µM, compound concentration 10 uM, replicate 1
[10] = 48 h, 10 µM, compound concentration 10 uM, replicate 2

CN[C@@H]1C[C@H]2O[C@@](C)([C@@H]1OC)n1c3ccccc3c3c4c(c5c6ccccc6n2c5c31)C(=O)NC4 [STAUROSPORINE]
Population Apoptotic (%) [1]: 53% | Population Fragmented Nuclei (%) [1]: 47% | Population Healthy Nuclei (%) [1]: 12% | Population Hoechst High Intensity Objects (%) [1]: 4% | Population Membrane Permeable-Phenotype (%) [1]: 89% | Population Mitochondria Different-Phenotype (%) [1]: 57% | Population Mitotic Cells (%) [1]: 46% | Population Normal (%) [1]: 95% | Population Pyknosed Nuclei (%) [1]: 40% | Population Tubulin-Different-Phenotype (%) [1]: 89% | Population Apoptotic (%) [2]: 62% | Population Fragmented Nuclei (%) [2]: 65% | Population Healthy Nuclei (%) [2]: 3% | Population Hoechst High Intensity Objects (%) [2]: 7% | Population Membrane Permeable-Phenotype (%) [2]: 100% | Population Mitochondria Different-Phenotype (%) [2]: 83% | Population Mitotic Cells (%) [2]: 37% | Population Normal (%) [2]: 92% | Population Pyknosed Nuclei (%) [2]: 30% | Population Tubulin-Different-Phenotype (%) [2]: 91% | Population Apoptotic (%) [3]: 51% and 87% and 83% | Population Fragmented Nuclei (%) [3]: 45% and 41% and 40% | Population Healthy Nuclei (%) [3]: 5% and 0% and 1% | Population Hoechst High Intensity Objects (%) [3]: 6% and 7% and 3% | Population Membrane Permeable-Phenotype (%) [3]: 94% and 100% and 71% | Population Mitochondria Different-Phenotype (%) [3]: 50% and 100% and 85% | Population Normal (%) [3]: 93% and 92% and 96% | Population Pyknosed Nuclei (%) [3]: 48% and 57% and 58% | Population Tubulin-Different-Phenotype (%) [3]: 94% and 100% | Population Apoptotic (%) [4]: 86% and 56% and 73% | Population Fragmented Nuclei (%) [4]: 26% and 64% and 42% | Population Healthy Nuclei (%) [4]: 15% and 6% and 12% | Population Hoechst High Intensity Objects (%) [4]: 15% and 8% | Population Membrane Permeable-Phenotype (%) [4]: 95% and 84% | Population Mitochondria Different-Phenotype (%) [4]: 75% and 71% and 84% | Population Normal (%) [4]: 84% and 91% | Population Pyknosed Nuclei (%) [4]: 29% and 45% | Population Tubulin-Different-Phenotype (%) [4]: 91% and 92% | Population Apoptotic (%) [5]: 93% | Population Fragmented Nuclei (%) [5]: 34% | Population Healthy Nuclei (%) [5]: 22% | Population Hoechst High Intensity Objects (%) [5]: 14% | Population Membrane Permeable-Phenotype (%) [5]: 96% | Population Mitochondria Different-Phenotype (%) [5]: 56% | Population Mitotic Cells (%) [5]: 6% | Population Normal (%) [5]: 85% | Population Pyknosed Nuclei (%) [5]: 42% | Population Tubulin-Different-Phenotype (%) [5]: 92% | Population Apoptotic (%) [6]: 94% | Population Fragmented Nuclei (%) [6]: 58% | Population Healthy Nuclei (%) [6]: 10% | Population Hoechst High Intensity Objects (%) [6]: 13% | Population Membrane Permeable-Phenotype (%) [6]: 95% | Population Mitochondria Different-Phenotype (%) [6]: 66% | Population Mitotic Cells (%) [6]: 5% | Population Normal (%) [6]: 86% | Population Pyknosed Nuclei (%) [6]: 31% | Population Tubulin-Different-Phenotype (%) [6]: 91% | Population Apoptotic (%) [7]: 93% and 90% and 94% | Population Fragmented Nuclei (%) [7]: 48% and 46% and 38% | Population Healthy Nuclei (%) [7]: 0% and 15% | Population Hoechst High Intensity Objects (%) [7]: 5% and 11% | Population Mitochondria Different-Phenotype (%) [7]: 50% and 45% | Population Mitotic Cells (%) [7]: 6% and 9% and 5% | Population Normal (%) [7]: 94% and 88% | Population Pyknosed Nuclei (%) [7]: 50% and 52% and 45% | Population Tubulin-Different-Phenotype (%) [7]: 50% and 100% and 94% | Population Apoptotic (%) [8]: 88% and 96% and 77% | Population Hoechst High Intensity Objects (%) [8]: 27% and 26% | Population Membrane Permeable-Phenotype (%) [8]: 95% and 92% | Population Mitochondria Different-Phenotype (%) [8]: 95% and 69% and 92% | Population Normal (%) [8]: 72% and 73% | Population Pyknosed Nuclei (%) [8]: 36% and 23% and 38% | Population Tubulin-Different-Phenotype (%) [8]: 95% and 92% | Population Apoptotic (%) [9]: 95% | Population Fragmented Nuclei (%) [9]: 51% and 55% | Population Healthy Nuclei (%) [9]: 0% | Population Hoechst High Intensity Objects (%) [9]: 7% and 11% | Population Mitochondria Different-Phenotype (%) [9]: 66% and 100% | Population Mitotic Cells (%) [9]: 4% | Population Normal (%) [9]: 92% and 88% | Population Pyknosed Nuclei (%) [9]: 47% and 43% | Population Tubulin-Different-Phenotype (%) [9]: 100% | Population Apoptotic (%) [10]: 89% and 100% | Population Fragmented Nuclei (%) [10]: 22% and 13% | Population Healthy Nuclei (%) [10]: 49% and 56% | Population Hoechst High Intensity Objects (%) [10]: 18% and 25% | Population Mitochondria Different-Phenotype (%) [10]: 96% and 92% | Population Mitotic Cells (%) [10]: 10% and 0% | Population Normal (%) [10]: 81% and 74% | Population Pyknosed Nuclei (%) [10]: 28% and 30% | Population Tubulin-Different-Phenotype (%) [10]: 96% and 92%

COc1cccc2cc(-c3nc([C@H]4CC[C@H](C(=O)O)CC4)n4ncnc(N)c34)[nH]c12 [OSI-027]
Population Apoptotic (%) [1]: 55% | Population Fragmented Nuclei (%) [1]: 14% | Population Healthy Nuclei (%) [1]: 81% | Population Hoechst High Intensity Objects (%) [1]: 1% | Population Membrane Permeable-Phenotype (%) [1]: 10% | Population Mitochondria Different-Phenotype (%) [1]: 6% | Population Mitotic Cells (%) [1]: 44% | Population Normal (%) [1]: 98% | Population Pyknosed Nuclei (%) [1]: 3% | Population Tubulin-Different-Phenotype (%) [1]: 21% | Total Cell Count [1]: 227 | Population Apoptotic (%) [2]: 33% | Population Fragmented Nuclei (%) [2]: 18% | Population Healthy Nuclei (%) [2]: 79% | Population Hoechst High Intensity Objects (%) [2]: 7% | Population Membrane Permeable-Phenotype (%) [2]: 8% | Population Mitochondria Different-Phenotype (%) [2]: 3% | Population Mitotic Cells (%) [2]: 66% | Population Normal (%) [2]: 92% | Population Pyknosed Nuclei (%) [2]: 1% | Population Tubulin-Different-Phenotype (%) [2]: 31% | Total Cell Count [2]: 117 | Population Apoptotic (%) [3]: 8% | Population Fragmented Nuclei (%) [3]: 5% | Population Healthy Nuclei (%) [3]: 76% | Population Hoechst High Intensity Objects (%) [3]: 10% | Population Membrane Permeable-Phenotype (%) [3]: 10% | Population Mitochondria Different-Phenotype (%) [3]: 21% | Population Mitotic Cells (%) [3]: 91% | Population Normal (%) [3]: 89% | Population Pyknosed Nuclei (%) [3]: 17% | Population Tubulin-Different-Phenotype (%) [3]: 27% | Total Cell Count [3]: 160 | Population Apoptotic (%) [4]: 14% | Population Fragmented Nuclei (%) [4]: 14% | Population Healthy Nuclei (%) [4]: 78% | Population Hoechst High Intensity Objects (%) [4]: 17% | Population Membrane Permeable-Phenotype (%) [4]: 7% | Population Mitochondria Different-Phenotype (%) [4]: 26% | Population Mitotic Cells (%) [4]: 85% | Population Normal (%) [4]: 82% | Population Pyknosed Nuclei (%) [4]: 7% | Population Tubulin-Different-Phenotype (%) [4]: 39% | Total Cell Count [4]: 101 | Population Apoptotic (%) [5]: 29% | Population Fragmented Nuclei (%) [5]: 10% | Population Healthy Nuclei (%) [5]: 81% | Population Hoechst High Intensity Objects (%) [5]: 3% | Population Membrane Permeable-Phenotype (%) [5]: 6% | Population Mitochondria Different-Phenotype (%) [5]: 5% | Population Mitotic Cells (%) [5]: 70% | Population Normal (%) [5]: 96% | Population Pyknosed Nuclei (%) [5]: 8% | Total Cell Count [5]: 270 | Population Apoptotic (%) [6]: 42% | Population Fragmented Nuclei (%) [6]: 13% | Population Healthy Nuclei (%) [6]: 82% | Population Hoechst High Intensity Objects (%) [6]: 5% | Population Membrane Permeable-Phenotype (%) [6]: 10% | Population Mitochondria Different-Phenotype (%) [6]: 7% | Population Mitotic Cells (%) [6]: 57% | Population Normal (%) [6]: 94% | Population Pyknosed Nuclei (%) [6]: 3% | Population Tubulin-Different-Phenotype (%) [6]: 29% | Total Cell Count [6]: 144 | Population Apoptotic (%) [7]: 13% | Population Fragmented Nuclei (%) [7]: 6% | Population Healthy Nuclei (%) [7]: 81% | Population Hoechst High Intensity Objects (%) [7]: 7% | Population Membrane Permeable-Phenotype (%) [7]: 12% | Population Mitochondria Different-Phenotype (%) [7]: 20% | Population Mitotic Cells (%) [7]: 86% | Population Normal (%) [7]: 92% | Population Pyknosed Nuclei (%) [7]: 11% | Population Tubulin-Different-Phenotype (%) [7]: 31% | Total Cell Count [7]: 190 | Population Apoptotic (%) [8]: 0% | Population Fragmented Nuclei (%) [8]: 14% | Population Healthy Nuclei (%) [8]: 84% | Population Hoechst High Intensity Objects (%) [8]: 11% | Population Membrane Permeable-Phenotype (%) [8]: 11% | Population Mitochondria Different-Phenotype (%) [8]: 31% | Population Mitotic Cells (%) [8]: 100% | Population Normal (%) [8]: 88% | Population Pyknosed Nuclei (%) [8]: 1% | Population Tubulin-Different-Phenotype (%) [8]: 34% | Total Cell Count [8]: 120
